Measurements taken from ChEMBL document CHEMBL5724801, “EUbOPEN Chemogenomics Library - Multiplex” (2024).
Values joined by “and” are separate entries in the source; they are usually repeats but may differ in a detail not shown here. Identical values can stand only once.

Tests used:
U2OS = assay: Multiplex assay against U2OS; assay type: toxicity, cell-based; conditions: human
Method in brief: (§1)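 Live cells carried four stains from seeding: Hoechst33342, BioTracker Green Microtubule Cytoskeleton Dye, MitoTracker Red and Annexin V Alexa Fluor 680. They were imaged on a CQ1 microscope at 37°C and 5% CO2 after compound addition. Using CellPathfinder machine-learning gating, cells were split into Hoechst high-intensity objects or normal cells, normal cells into healthy, pyknosed or fragmented nuclei, and pyknosed cells into mitotic or apoptotic; tubulin, mitochondrial-mass and membrane-permeability phenotypes are per cents of healthy-nucleus cells.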

HEK-293T = assay: Multiplex assay against HEK293T; assay type: toxicity, cell-based; conditions: human; method in brief: as §1
[1] = 12 h, 1 µM, compound concentration 1 uM
[2] = 12 h, 10 µM, compound concentration 10 uM
[3] = 24 h, 1 µM, compound concentration 1 uM
[4] = 24 h, 10 µM, compound concentration 10 uM
[5] = 48 h, 1 µM, compound concentration 1 uM
[6] = 48 h, 10 µM, compound concentration 10 uM

N#Cc1c(Oc2cccc(OS(=O)(=O)CCCC(F)(F)F)c2)cccc1C(F)(F)F
Population Apoptotic (%) (U2OS; [1]): 77% and 81%
Population Fragmented Nuclei (%) (U2OS; [1]): 27% and 12%
Population Healthy Nuclei (%) (U2OS; [1]): 61% and 76%
Population Hoechst High Intensity Objects (%) (U2OS; [1]): 3% and 0%
Population Membrane Permeable-Phenotype (%) (U2OS; [1]): 4% and 7%
Population Mitochondria Different-Phenotype (%) (U2OS; [1]): 2% and 7%
Population Mitotic Cells (%) (U2OS; [1]): 22% and 18%
Population Normal (%) (U2OS; [1]): 96% and 99%
Population Pyknosed Nuclei (%) (U2OS; [1]): 10%
Population Tubulin-Different-Phenotype (%) (U2OS; [1]): 0% and 8%
Total Cell Count (U2OS; [1]): 220 and 109
Population Apoptotic (%) (U2OS; [2]): 78% and 90%
Population Fragmented Nuclei (%) (U2OS; [2]): 27% and 14%
Population Healthy Nuclei (%) (U2OS; [2]): 63% and 75%
Population Hoechst High Intensity Objects (%) (U2OS; [2]): 3% and 0%
Population Membrane Permeable-Phenotype (%) (U2OS; [2]): 11% and 21%
Population Mitochondria Different-Phenotype (%) (U2OS; [2]): 8% and 4%
Population Mitotic Cells (%) (U2OS; [2]): 21% and 9%
Population Normal (%) (U2OS; [2]): 96% and 99%
Population Pyknosed Nuclei (%) (U2OS; [2]): 8% and 9%
Population Tubulin-Different-Phenotype (%) (U2OS; [2]): 7%
Total Cell Count (U2OS; [2]): 222 and 112
Population Apoptotic (%) (U2OS; [3]): 75% and 90%
Population Fragmented Nuclei (%) (U2OS; [3]): 25% and 12%
Population Healthy Nuclei (%) (U2OS; [3]): 61% and 79%
Population Hoechst High Intensity Objects (%) (U2OS; [3]): 2% and 1%
Population Membrane Permeable-Phenotype (%) (U2OS; [3]): 4% and 11%
Population Mitochondria Different-Phenotype (%) (U2OS; [3]): 2% and 3%
Population Mitotic Cells (%) (U2OS; [3]): 24% and 10%
Population Normal (%) (U2OS; [3]): 97% and 98%
Population Pyknosed Nuclei (%) (U2OS; [3]): 12% and 7%
Population Tubulin-Different-Phenotype (%) (U2OS; [3]): 3% and 7%
Total Cell Count (U2OS; [3]): 263 and 130
Population Apoptotic (%) (U2OS; [4]): 66%
Population Fragmented Nuclei (%) (U2OS; [4]): 26% and 9%
Population Healthy Nuclei (%) (U2OS; [4]): 66% and 83%
Population Hoechst High Intensity Objects (%) (U2OS; [4]): 6% and 3%
Population Membrane Permeable-Phenotype (%) (U2OS; [4]): 10% and 11%
Population Mitochondria Different-Phenotype (%) (U2OS; [4]): 8% and 0%
Population Mitotic Cells (%) (U2OS; [4]): 33%
Population Normal (%) (U2OS; [4]): 93% and 96%
Population Pyknosed Nuclei (%) (U2OS; [4]): 7%
Population Tubulin-Different-Phenotype (%) (U2OS; [4]): 5% and 7%
Total Cell Count (U2OS; [4]): 252 and 130
Population Apoptotic (%) (U2OS; [5]): 87% and 100%
Population Fragmented Nuclei (%) (U2OS; [5]): 17% and 16%
Population Healthy Nuclei (%) (U2OS; [5]): 70% and 73%
Population Hoechst High Intensity Objects (%) (U2OS; [5]): 3% and 2%
Population Membrane Permeable-Phenotype (%) (U2OS; [5]): 4% and 9%
Population Mitochondria Different-Phenotype (%) (U2OS; [5]): 0% and 4%
Population Mitotic Cells (%) (U2OS; [5]): 12% and 0%
Population Normal (%) (U2OS; [5]): 96% and 97%
Population Pyknosed Nuclei (%) (U2OS; [5]): 11% and 9%
Population Tubulin-Different-Phenotype (%) (U2OS; [5]): 3% and 7%
Total Cell Count (U2OS; [5]): 361 and 195
Population Apoptotic (%) (U2OS; [6]): 91% and 100%
Population Fragmented Nuclei (%) (U2OS; [6]): 23% and 11%
Population Healthy Nuclei (%) (U2OS; [6]): 64% and 77%
Population Hoechst High Intensity Objects (%) (U2OS; [6]): 4% and 3%
Population Membrane Permeable-Phenotype (%) (U2OS; [6]): 10% and 13%
Population Mitochondria Different-Phenotype (%) (U2OS; [6]): 6% and 4%
Population Mitotic Cells (%) (U2OS; [6]): 8% and 0%
Population Normal (%) (U2OS; [6]): 95% and 96%
Population Pyknosed Nuclei (%) (U2OS; [6]): 11% and 10%
Population Tubulin-Different-Phenotype (%) (U2OS; [6]): 6% and 7%
Total Cell Count (U2OS; [6]): 328 and 184
Population Apoptotic (%) (HEK-293T; [1]): 35% and 63%
Population Fragmented Nuclei (%) (HEK-293T; [1]): 4% and 6%
Population Healthy Nuclei (%) (HEK-293T; [1]): 86% and 75%
Population Hoechst High Intensity Objects (%) (HEK-293T; [1]): 5% and 11%
Population Membrane Permeable-Phenotype (%) (HEK-293T; [1]): 0%
Population Mitochondria Different-Phenotype (%) (HEK-293T; [1]): 46% and 60%
Population Mitotic Cells (%) (HEK-293T; [1]): 65% and 36%
Population Normal (%) (HEK-293T; [1]): 94% and 88%
Population Pyknosed Nuclei (%) (HEK-293T; [1]): 8% and 17%
Population Tubulin-Different-Phenotype (%) (HEK-293T; [1]): 38% and 28%
Total Cell Count (HEK-293T; [1]): 490 and 349
Population Apoptotic (%) (HEK-293T; [2]): 42% and 44%
Population Fragmented Nuclei (%) (HEK-293T; [2]): 8% and 6%
Population Healthy Nuclei (%) (HEK-293T; [2]): 65% and 64%
Population Membrane Permeable-Phenotype (%) (HEK-293T; [2]): 0%
Population Mitochondria Different-Phenotype (%) (HEK-293T; [2]): 74% and 81%
Population Mitotic Cells (%) (HEK-293T; [2]): 57% and 55%
Population Normal (%) (HEK-293T; [2]): 89% and 59%
Population Pyknosed Nuclei (%) (HEK-293T; [2]): 25% and 28%
Population Tubulin-Different-Phenotype (%) (HEK-293T; [2]): 65% and 58%
Total Cell Count (HEK-293T; [2]): 290 and 318
Population Apoptotic (%) (HEK-293T; [3]): 28% and 60%
Population Fragmented Nuclei (%) (HEK-293T; [3]): 10% and 8%
Population Healthy Nuclei (%) (HEK-293T; [3]): 77% and 81%
Population Hoechst High Intensity Objects (%) (HEK-293T; [3]): 3% and 9%
Population Membrane Permeable-Phenotype (%) (HEK-293T; [3]): 0%
Population Mitochondria Different-Phenotype (%) (HEK-293T; [3]): 34% and 48%
Population Mitotic Cells (%) (HEK-293T; [3]): 71% and 40%
Population Normal (%) (HEK-293T; [3]): 96% and 90%
